Results published in ChEMBL document CHEMBL1154602, “Toward a rational design of multitarget-directed antioxidants: merging memoquin and lipoic acid molecular frameworks” (J Med Chem, 2009).
Calls of active or inactive are those of the source. The rule behind the calls is not given here.

Legend:
[1] = molecular target: Acetylcholinesterase (Homo sapiens, UniProt P22303); assay: Inhibition of human recombinant AChE by Ellman's method
Outline: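 Human recombinant AChE. IC50 is the inhibitor concentration that decreases enzyme activity by 50%. Values are the mean of two independent measurements, each run in triplicate, with SEM.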

[2] = species: Bos taurus; assay: Antioxidant activity in bovine heart submitochondrial particles assessed as inhibition of antimycin A-induced ROS production at 10 uM by fluorescence assay; type: functional
Outline: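 Submitochondrial particles given NADH; ROS production triggered by antimycin A addition. Quinone (oxidized) form tested at 10 μM.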

[3] = species: Bos taurus; assay: Antioxidant activity in bovine heart submitochondrial particles assessed as inhibition of antimycin A-induced ROS production at 10 uM pretreated for 30 mins with human NQO1 by fluorescence assay; type: functional
Outline: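 Submitochondrial particles given NADH; ROS production triggered by antimycin A. Compound first reduced by 30 min preincubation with purified human NQO1 using NADH as substrate, reaction then stopped with 10 μM dicumarol; tested at 10 μM.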

[4] = tested on: T67; assay: Antioxidant activity in human T67 cells assessed as inhibition of tert-butyl hydroperoxide-induced ROS production at 10 uM after 24 hrs by fluorescence assay; type: functional, cell-based
Outline: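 T67 cells without sulforaphane pretreatment; ROS formation induced by t-BuOOH; oxidized form tested at 10 μM; significance set at p ≤ 0.05 versus t-BuOOH-treated cells.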

[5] = tested on: T67; assay: Antioxidant activity in human T67 cells assessed as inhibition of tert-butyl hydroperoxide-induced ROS production at 10 uM after 24 hrs by fluorescence assay in presence of 2.5 uM sulforaphane treated for 24 hrs before compound addition; type: functional, cell-based
Outline: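 T67 cells pretreated with 2.5 μM sulforaphane to raise NQO1 activity; ROS formation induced by t-BuOOH; oxidized form tested at 10 μM; significance set at p ≤ 0.05 versus t-BuOOH + sulforaphane-treated cells.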

[6] = Inhibition of amyloid beta (1 to 42) self-aggregation assessed as amyloid fibril formation at 10 uM by thioflavin-T based fluorometric assay
Outline: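 Self-induced Aβ(1-42) aggregation at 50 μM, test compound at 10 μM; percent inhibition reported with SEM.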

[7] = molecular target: Cholinesterase (Homo sapiens, UniProt P06276); assay: Inhibition of human recombinant BChE by Ellman's method
Chain of Cholinesterase (P06276 whole entry): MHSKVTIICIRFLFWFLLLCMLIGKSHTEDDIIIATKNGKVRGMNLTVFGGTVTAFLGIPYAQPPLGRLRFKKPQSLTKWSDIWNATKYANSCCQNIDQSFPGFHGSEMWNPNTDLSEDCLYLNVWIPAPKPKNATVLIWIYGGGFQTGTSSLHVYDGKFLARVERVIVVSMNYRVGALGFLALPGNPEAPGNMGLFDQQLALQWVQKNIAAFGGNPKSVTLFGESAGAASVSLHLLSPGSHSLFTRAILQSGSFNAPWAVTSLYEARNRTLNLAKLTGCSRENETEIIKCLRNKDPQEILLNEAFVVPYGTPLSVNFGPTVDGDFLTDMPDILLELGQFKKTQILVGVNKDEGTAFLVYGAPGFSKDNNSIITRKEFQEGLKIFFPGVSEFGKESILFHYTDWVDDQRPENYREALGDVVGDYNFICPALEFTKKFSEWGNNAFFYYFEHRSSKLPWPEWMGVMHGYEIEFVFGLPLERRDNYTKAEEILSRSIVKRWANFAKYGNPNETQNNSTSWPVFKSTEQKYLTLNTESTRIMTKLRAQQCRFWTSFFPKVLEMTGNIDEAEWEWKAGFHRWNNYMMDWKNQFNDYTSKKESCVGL

Chain of Acetylcholinesterase (P22303 whole entry): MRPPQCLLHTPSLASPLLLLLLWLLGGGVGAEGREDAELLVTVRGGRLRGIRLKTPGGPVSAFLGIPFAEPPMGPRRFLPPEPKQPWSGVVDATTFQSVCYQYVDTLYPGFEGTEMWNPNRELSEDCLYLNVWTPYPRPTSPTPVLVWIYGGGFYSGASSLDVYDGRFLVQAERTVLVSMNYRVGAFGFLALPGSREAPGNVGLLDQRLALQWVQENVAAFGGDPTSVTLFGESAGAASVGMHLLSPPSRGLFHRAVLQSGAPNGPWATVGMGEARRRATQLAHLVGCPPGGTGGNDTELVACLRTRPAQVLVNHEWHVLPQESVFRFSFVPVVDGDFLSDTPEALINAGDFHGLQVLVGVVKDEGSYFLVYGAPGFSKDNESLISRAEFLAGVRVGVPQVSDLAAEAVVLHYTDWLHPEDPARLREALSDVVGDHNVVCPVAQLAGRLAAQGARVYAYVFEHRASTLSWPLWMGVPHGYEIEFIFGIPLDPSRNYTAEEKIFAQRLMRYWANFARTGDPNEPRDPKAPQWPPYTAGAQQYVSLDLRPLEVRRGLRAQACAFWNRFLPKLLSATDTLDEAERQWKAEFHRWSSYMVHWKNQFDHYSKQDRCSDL

Row | SMILES | IC50 [1] [nM] | Activity [2] | Activity [3] | Activity [4] | Activity [5] | inhibition [6] [%] | IC50 [7] [nM]
1 | CCN(CCCCCCNC1=CC(=O)C(NCCCCCCN(CC)Cc2ccccc2OC)=CC1=O)Cc1ccccc1OC [MEMOQUIN] | 1.5 |  |  |  |  |  | 
2 | CCN(CCCCCCNC1=CC(=O)C(NCCCCCCNC(=O)CCCCC2CCSS2)=CC1=O)Cc1ccccc1OC (stereo unspecified) | 100 | Active | Active | Active | Active | 45.4 | 4990
3 | CCN(CCCNC1=CC(=O)C(NCCCNC(=O)CCCCC2CCSS2)=CC1=O)Cc1ccccc1OC (stereo unspecified) | 190 | Active | Active | Active | Active | 19.2 | 212000
4 | O=C(CCCCC1CCSS1)NCCCNc1c2c(nc3cc(Cl)ccc13)CCCC2 (stereo unspecified) |  |  |  |  | inactive | < 10 | 
5 | CCN(CCCCCCNC1=CC(=O)C(NCCCNC(=O)CCCCC2CCSS2)=CC1=O)Cc1ccccc1OC (stereo unspecified) | 150 | Active | Active | Active | Active | 34.4 | 21000
6 | CCN(CCCNC1=CC(=O)C(NCCCCCCNC(=O)CCCCC2CCSS2)=CC1=O)Cc1ccccc1OC (stereo unspecified) | 160 | Active | Active | Active | Active | 31.8 | 11100
